# STEP block = STEP (human) phosphatase inhibition; recombinant STEP, OMFP fluorogenic substrate, fluorescence; inhibition, % at 20 µM; 0.25% of 360,000 active;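 active = inhibition at 20 µM, scaled per plate between control wells, above about 37%, limit read from the data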;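 also: 0% = DMSO with enzyme and substrate and 100% = substrate only without enzyme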
#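 Material: STEP (striatal-enriched tyrosine phosphatase) enzyme, cell-free | Medium: 50 mM Bis-Tris pH 6.0 with 2.5 mM DTT and 0.005% Tween 20 | Read-out: Percent inhibition scaled to no-enzyme and uninhibited-enzyme controls, plate-pattern corrected | Signal: Fluorescence read at 480 nm ex / 540 nm em | Times: 20 min reaction, room temperature, in the dark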
# Scp-1 inhibitor = inhibitors of human Scp-1 phosphatase; Q9GZU7; Recombinant Scp1, phosphopeptide, malachite green phosphate absorbance; inhibition, % at 20 µM; 0.88% of 340,000 active;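 active = inhibition above about 50% at 20 µM, limit read from the data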;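 also: plate controls were DMSO wells with enzyme for no effect and wells lacking enzyme for full effect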
#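 assay system = SCP-1 phosphatase catalytic domain, residues 76-261 | buffer or medium = 50 mM Tris acetate pH 5.5, 0.005% Tween-20, 10 mM MgCl2 | incubation = enzyme reaction 45 min at room temperature, colour 5 min, stabilisation 30 min | signal = Phosphate-binding colour reagent, absorbance read at 630 nm | measure = % inhibition at 20 µM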
# SUMO1 PPI mod = SUMO1-SIM interaction modulation; P63165; SUMO1 binding to a labelled peptide, TR-FRET, 1 h; inhibition, % at 20 µM; 0.33% of 360,000 active; AID 602429; in the data active = inhibition above about 37%
# HKDC1 inhibitor = HKDC1 (human) hexokinase inhibition; Q2TB90; recombinant HKDC1, G6PDH/diaphorase resazurin coupled fluorescence; inhibition, % at 20 µM; 0.16% of 340,000 active;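 active = inhibition above about 35% when tested at 20 µM, limit read from the data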;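 also: plate controls were DMSO wells with enzyme for no effect and DMSO wells lacking enzyme for full effect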
# Target sequence (Q2TB90 whole entry, looked up): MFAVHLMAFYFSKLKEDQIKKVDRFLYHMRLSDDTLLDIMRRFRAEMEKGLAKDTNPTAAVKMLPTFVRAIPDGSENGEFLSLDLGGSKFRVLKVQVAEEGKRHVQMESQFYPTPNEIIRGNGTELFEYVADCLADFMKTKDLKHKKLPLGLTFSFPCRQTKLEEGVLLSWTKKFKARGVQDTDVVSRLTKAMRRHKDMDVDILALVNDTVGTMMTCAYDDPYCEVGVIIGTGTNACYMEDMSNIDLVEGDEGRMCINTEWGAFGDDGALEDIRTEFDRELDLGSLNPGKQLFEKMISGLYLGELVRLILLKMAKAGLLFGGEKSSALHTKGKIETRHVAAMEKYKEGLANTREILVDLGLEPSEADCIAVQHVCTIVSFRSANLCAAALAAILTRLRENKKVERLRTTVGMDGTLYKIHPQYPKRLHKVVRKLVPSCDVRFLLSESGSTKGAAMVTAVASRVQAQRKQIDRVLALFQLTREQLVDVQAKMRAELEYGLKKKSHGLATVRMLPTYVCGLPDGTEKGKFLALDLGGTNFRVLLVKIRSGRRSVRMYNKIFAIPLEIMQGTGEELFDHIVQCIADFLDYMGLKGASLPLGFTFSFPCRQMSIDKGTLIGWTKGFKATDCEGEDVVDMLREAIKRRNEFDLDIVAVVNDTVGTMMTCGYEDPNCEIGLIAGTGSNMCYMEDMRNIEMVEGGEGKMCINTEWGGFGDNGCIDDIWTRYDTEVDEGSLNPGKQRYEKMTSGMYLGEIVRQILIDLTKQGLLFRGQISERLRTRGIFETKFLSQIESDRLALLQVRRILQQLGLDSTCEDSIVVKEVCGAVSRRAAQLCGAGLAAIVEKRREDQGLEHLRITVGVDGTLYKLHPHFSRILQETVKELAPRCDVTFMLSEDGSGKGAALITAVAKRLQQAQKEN
#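 test system = in-house recombinant HK5 (HKDC1) enzyme | amount = HKDC1 at 5 µg/mL | control set = DMSO-enzyme wells negative, buffer-substituted wells positive | compound = one dose of 20 µM, 1% DMSO | schedule = reaction time 90 min, room temperature, protected from light | technique = resorufin fluorescence at 613 nm | reagent = glucose with 1 mM ATP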
# LMPTP block = LMPTP (human) inhibition. recombinant LMPTP-A, OMFP fluorogenic substrate, fluorescence intensity. inhibition, % at 20 µM. 0.22% of 360,000 active;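 active = compounds that cut the enzyme signal by at least half of the control window in the single-dose screen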;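 also: plate controls were DMSO wells with enzyme plus substrate for no effect and substrate without enzyme for full effect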
#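 Assay system: LMPTP-A enzyme. Input: 0.625 nM LMPTP-A final. Probe or stimulus: 400 µM OMFP. Compound dosing: single 20 µM dose. Schedule: 50 min dark incubation at room temperature. Detection: fluorescence intensity of OMFP turnover product. Read-out: percent inhibition versus substrate-only and uninhibited controls. Benchmarks: no-enzyme low control, uninhibited high control.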
# DNMT1 inh = DNMT1 (human) enzyme inhibition. inhibition (reported as % activation of signal), % at 10 µM. 0.83% of 360,000 active. AID 588458. P26358. DNMT1 molecular beacon, Hinp1I cleavage, fluorescence; in the data active = inhibition above about 50%
# Starred values were filed as active, the others as inactive; x = not tested or not shown. The list is not random: actives were taken first. Their share in the collection is about 1.8%.
SMILES,STEP block,Scp-1 inhibitor,SUMO1 PPI mod,HKDC1 inhibitor,LMPTP block,DNMT1 inh
COc1ccccc1CNC(=O)c1ccc2nc(C)c(N(C)Cc3ccc(NC(C)=O)cc3)n2c1,2,x,-20,x,-6,-2
CCOC(=O)c1cccc(-n2cccc2/C=C2\NC(=O)N(CC(=O)O)C2=O)c1,0,-3,-16,-4,0,0
NC1=NC(=O)/C(=C/c2ccc(-c3ccc(S(N)(=O)=O)cc3)o2)S1,-2,6,88*,3,4,9
CCc1nc(N)nc(N)c1-c1ccc(Cl)c(N=[N+]=[N-])c1,-1,5,9,-3,58*,-8
CN(c1ccc(C(=O)N/N=C/c2cccc([N+](=O)[O-])c2)cc1)S(=O)(=O)c1ccccc1,2,1,-3,0,3,1
O=C(c1cc(C2CCCCN2S(=O)(=O)c2cccs2)on1)N1CCOCC1 (centres undefined),2,x,44*,x,-1,0
COc1cc(C(=O)NCC(=O)OCC(=O)c2cccc3ccccc23)cc(OC)c1OC,0,-6,61*,11,1,6
Oc1ccc(/C=N/Nc2ccnc3cc(Cl)ccc23)cc1O,2,-7,55*,-3,48,4
Cc1cccc(C)c1NC(=O)CSCC(=O)c1ccc(O)c(O)c1,-2,-2,-2,-9,48*,1
Cc1ccc(C(=O)N(C)Cc2ccc(N3CCOCC3)cc2)cc1S(=O)(=O)NCc1ccccc1,0,8,-1,-3,1,1
COc1ccccc1Nc1nn2c(=O)c3ccc(C(=O)NCc4cccnc4)cc3nc2s1,3,x,47*,x,2,51*
O=C(O)COCC(=O)Nc1ccc(OCCc2ccccc2)cc1,-3,-2,0,-4,-2,-1
CCCCC1Cc2[nH]c(=S)[nH]c(=O)c2C(c2cccc3ccccc23)O1 (centres undefined),x,x,7,x,0,x
Cc1ccc(/C=C2\C(=O)ON=C2c2ccccc2)o1,-2,-5,-6,-5,-1,1
COc1cc(C(=O)OCc2csc(CC(=O)Nc3ccccc3C)n2)ccc1OCC(C)C,2,-9,6,1,3,-9
c1ccc(-c2csc(N3CCCCCC3)n2)cc1,1,0,-1,5,4,0
Cc1ccsc1C(=O)Nc1ccc(OCc2ccccc2)cc1,0,-2,2,-6,2,-2
Nc1nonc1-n1nnc(C(=O)N/N=C/c2cc(Cl)ccc2O)c1CN1CCCCCC1,0,x,7,x,0,50*
O=C1CC(=O)N(Cc2ccco2)C(=S)N1,83*,93*,69*,17,51*,111*
CC1=NN(c2ccccc2)C(=O)C1(C)C,5,-3,0,-4,-1,1
Cc1onc(-c2c(F)cccc2Cl)c1C(=O)OCC(=O)N(C)c1ccccc1,-2,x,-1,x,1,1
COc1ccc(C2NC(=S)NC(C)=C2C(=O)Nc2ccccn2)cc1 (centres undefined),-2,-6,57*,-15,-2,2
c1ccc(CCCCN2C(Nc3ccccc3)=NC[C@@H]2Cc2ccccc2)cc1,-2,7,-6,0,-2,9
CCN(CC)CCn1c(=S)[nH]c2cc(C(=O)NCc3ccccc3Cl)ccc2c1=O,4,-6,3,-6,2,0
O=C(NNC(=O)c1cccs1)c1ccc(Cl)c(S(=O)(=O)N2CCCC2)c1,-2,-1,5,2,-1,-5
SMILES,STEP block,Scp-1 inhibitor,SUMO1 PPI mod,HKDC1 inhibitor,LMPTP block,DNMT1 inh
COc1ccc(-n2c(SCC(=O)Nc3cccc(S(N)(=O)=O)c3)nc3ccccc3c2=O)cc1OC,-1,-5,37*,6,0,-3
CN=c1scc(-c2ccccc2F)n1/N=C/c1ccc(O)c(O)c1O,8,22,-14,19,57*,-10
N#C/C(=C/c1cccn1-c1cccc(C(=O)O)c1)c1ccc(Cl)cc1,6,33,-6,5,8,80*
CC(C)Sc1cc(Cl)nc(NC(=O)Nc2ccccc2)n1,0,0,7,-2,0,1
CN1CCN(C2=C(Cl)C(=O)C(c3cnc(N4CCCCC4)s3)=C(Cl)C2=O)CC1,4,10,10,55*,5,-17
CCOc1ccc(NC(=O)CN(C)C(=O)Cc2ccc3c(c2)OCCO3)cc1OCC,2,x,-22,x,-2,5
Cn1c(=O)c2cc(NC(=O)CCc3cccnc3)ccc2n1Cc1ccc(F)cc1,-1,x,4,x,2,2
COc1cc(/C=C(\C#N)C(=O)Nc2cccc(C(=O)O)c2)ccc1OCc1ccc(Cl)cc1,86*,36,59*,4,49,7
CC(C)CCOc1ccc(C(=O)NNC(=O)CNC(=O)c2ccccc2F)cc1,-2,3,-1,-7,-2,2
CCOC(=O)c1sc(N/N=C/c2ccccc2)nc1C,7,-5,0,-5,5,4
COCCN(C(=O)COc1ccccc1C#N)c1c(N)n(Cc2ccccc2)c(=O)[nH]c1=O,-1,-3,12,3,-1,4
O=C(NCc1cccnc1)c1ccc2sc([C@@H]3O[C@H](CO)[C@H](O)[C@H](O)[C@H]3O)nc2c1,-4,x,-6,x,0,2
COc1ccc(CCNC(=O)c2ccc(OCc3c(C)noc3C)c(OC)c2)cc1,-2,0,-1,-5,-1,1
C=CC#CC[N+]1(CC#Cc2ccccc2)CCOCC1,5,9,37*,34,52*,-30
CCOc1ccc2nc(NC3=NC(c4ccc(OC)cc4)CC(=O)N3)nc(C)c2c1 (centres undefined),86*,11,6,3,57*,-8
Oc1ccc(-c2csc(Nc3cccc4ccccc34)n2)cc1O,3,11,17,13,62*,18
COc1ccc(S(=O)(=O)Nc2cc3c4c(c2)CC(=O)N4CCC3)cc1OC,-3,x,1,x,-1,-1
CCCCN(C(=O)c1cc2c(s1)CCC2)c1c(N)n(CC(C)C)c(=O)[nH]c1=O,1,18,8,5,5,27
Cn1c(=O)c2c(-c3ccccc3)n(-c3ccc(N)cc3)cc2n(C)c1=O,3,x,42*,x,13,40
Cn1c(CCN2CCN(c3ccccn3)CC2)nc2cc(NC(=O)COc3ccc([N+](=O)[O-])cc3)ccc21,0,-9,29,-1,71*,1
CC1(C(=O)NS(=O)(=O)c2cccc(OC(F)F)c2)CCN1C(=O)CC(c1ccccc1)c1ccccc1 (centres undefined),-2,x,0,x,-2,-3
Cc1ccc(NC(=O)CN2C(=O)N/C(=C/c3ccccc3OCc3cccc(C(=O)O)c3)C2=O)cc1,0,25,-17,12,1,3
